Assay results gathered from unrelated publications.
Lines come from different studies, so protocols differ.
Target: Citron Rho-interacting kinase (CIT, Homo sapiens, UniProt O14578)

`CCCCC(=O)Nc1ccc(-c2ccc3ncn(CCC)c(=O)c3c2)cn1` has a remaining binding of 83% (binding, competition with immobilised ligand; 0.5 µM).
For `COc1ccc2oc(-c3ccc4nc(N)oc4c3)c/c(=N\c3ccccc3NC(=O)CCN)c2c1`, the remaining binding was 92% (binding; 1 µM).
The remaining binding of `Cc1ccc(NC(=O)c2ccnc(C(F)(F)F)c2)cc1-c1cc(OCCO)nc(N2CCOCC2)c1` is reported as 96% (binding, competition with immobilised ligand; 1 µM).
`CC(C)S(=O)(=O)c1ccc2nccc(Nc3ccc4sc(C5CCCC5)nc4c3)c2c1` has an activity vs control of 113% (enzyme activity, inhibitor; 1 µM).
`CO[C@@H]1[C@H](N(C)C(=O)c2ccccc2)C[C@H]2O[C@]1(C)n1c3ccccc3c3c4c(c5c6ccccc6n2c5c31)C(=O)NC4` has an inhibition of 0% (enzyme activity, inhibitor; 1 µM).
With `C1=C/COCc2cc(ccc2OCCN2CCCC2)Nc2nccc(n2)-c2cccc(c2)COC/1` the remaining signal was 72% (cell-free assay; 0.1 µM).
For `CC#CC(=O)N1CCC[C@H]1c1nc(-c2ccc(C(=O)Nc3ccccn3)cc2)c2c(N)nccn12`, the inhibition was 1% (enzyme activity, inhibitor; 1 µM).
The remaining binding of `CN1CCN(C(=O)c2ccc(NC(=O)Nc3ccc(N(C)c4ccnc(Nc5ccc(CS(C)(=O)=O)cc5)n4)cc3)cc2)CC1` is reported as 79% (binding, competition with immobilised ligand; 1 µM).
